Test results from ChEMBL document CHEMBL1121655, “Methylangelicins: new potential agents for the photochemotherapy of psoriasis. Structure-activity study on the dark and photochemical interactions with DNA” (J Med Chem, 1981).
Converted amounts (≈) assume the structure as drawn.

Experiments:
[1] = Water solubility (solubility in mol/L); assay type: ADME; conditions: read-out: S
Ehrlich [2] = experiment: Compound was evaluated for the inhibition of DNA synthesis in Ehrlich Ascites tumor cells by irradiation (365 nm) at 1.9 x 10 e-5M; assay type: functional
Method in brief: (§1)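 Ehrlich ascites cells, 2×10^7 cells/mL in Hank's solution, on ice with 1.9×10^-5 M compound, irradiated by HPW 125 lamp at 20 cm (2.02×10^16 quanta/s). Then 2×10^6 cells pulsed 15 min at 37 °C with 1 μCi [3H]thymidine (DNA) or [3H]uridine (RNA). TCA-insoluble counts as % of untreated. Each dose at least in duplicate. D50 = UV dose giving 50% inhibition.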

Ehrlich [3] = experiment: Compound was evaluated for the inhibition of RNA synthesis in Ehrlich Ascites tumor cells by irradiation (365 nm) at 1.9 x 10 e-5M; assay type: functional; method in brief: as §1
Nucleic Acid [4] = experiment: (§2) Compound was evaluated for association constant in the calf thymus DNA; assay type: functional; conditions: Bos taurus
Method in brief: (§3)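 Equilibrium dialysis at 25 ± 0.05 °C in the dark, 12 h with shaking, across a cellophane membrane. Tritiated angelicin at slightly below its water solubility in 0.02 M NaCl with 1 mM EDTA, against DNA at 3×10^-3 to 3×10^-4 M. Both phases counted by scintillation to give r and c. K and n fitted iteratively to the McGhee–von Hippel equation.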

Nucleic Acid [5] = experiment: Compound was evaluated for rate constant in the calf thymus DNA; assay type: functional; conditions: Bos taurus
Method in brief: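 DNA at 2.3×10^-3 M in 2×10^-3 M NaCl and 1×10^-3 M EDTA with 3×10^-5 M labeled furocoumarin. Irradiated at 365 nm, 1.07×10^16 quanta s^-1 mL^-1, for increasing times in a thermostatted bath. Complexed fraction at time 0 taken from dialysis at 2 mM NaCl with ligand:nucleotide 1:76.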

Nucleic Acid [6] = experiment: as §2; assay type: nucleic-acid assay; conditions: Bos taurus; method in brief: as §3

For `Cc1cc(=O)oc2c1ccc1occc12`, the solubility [1] was 4 µg/mL (≈ 20 µM), the D50 (Ehrlich [2]) was 2.4e+19 quanta and the D50 (Ehrlich [3]) was 1.81e+19 quanta. It also gave a K (Nucleic Acid [4]) of 1400 and a Rate constant (Nucleic Acid [5]) of 0.016 min⁻¹.

With `Cc1cc2c(ccc3c(C)cc(=O)oc32)o1` the D50 (Ehrlich [2]) was 1.09e+19 quanta, the D50 (Ehrlich [3]) was 1.35e+19 quanta and the K (Nucleic Acid [6]) was 1450.

Molecule `O=c1ccc2cc3ccoc3cc2o1` [PSORALEN] has a D50 (Ehrlich [2]) of 9.1e+18 quanta and a D50 (Ehrlich [3]) of 1.4e+19 quanta.

In the case of `Cc1cc2c(ccc3ccc(=O)oc32)o1`, the solubility [1] is reported as 12 µg/mL (≈ 59.9 µM), the D50 (Ehrlich [2]) is reported as 1.66e+19 quanta and the D50 (Ehrlich [3]) is reported as 1.74e+19 quanta. The K (Nucleic Acid [4]) was 1200 and the Rate constant (Nucleic Acid [5]) was 0.021 min⁻¹.

With `O=c1ccc2ccc3occc3c2o1` [ANGELICIN] the solubility [1] was 20 µg/mL (≈ 107 µM), the D50 (Ehrlich [2]) was 2.5e+19 quanta and the D50 (Ehrlich [3]) was 2.33e+19 quanta. For the same molecule, the K (Nucleic Acid [4]) was 560 and the Rate constant (Nucleic Acid [5]) was 0.011 min⁻¹.

For `Cc1cc2occc2c2oc(=O)ccc12`, the solubility [1] was 4.5 µg/mL (≈ 22.5 µM), the D50 (Ehrlich [2]) was 9.1e+18 quanta and the D50 (Ehrlich [3]) was 8.3e+18 quanta. It also gave a K (Nucleic Acid [4]) of 1560 and a Rate constant (Nucleic Acid [5]) of 0.034 min⁻¹.

Molecule `Cc1cc2c(cc(C)c3ccc(=O)oc32)o1` has a solubility [1] of 3 µg/mL (≈ 14 µM), a D50 (Ehrlich [2]) of 1.38e+19 quanta and a D50 (Ehrlich [3]) of 6.6e+18 quanta. The K (Nucleic Acid [4]) was 1750 and the Rate constant (Nucleic Acid [5]) was 0.027 min⁻¹.
